ChEMBL document CHEMBL4371052, “Diarylcarbonates are a new class of deubiquitinating enzyme inhibitor” (Bioorg Med Chem Lett, 2019)
Active and inactive are the calls of the source. The rule behind the calls is not given here.

Legend:
[1] = biological target: T1, Ubiquitin carboxyl-terminal hydrolase 8 (Homo sapiens) (UniProt P40818); assay: Inhibition of USP8 in HEK293T cell lysates at 25 uM using HA-tagged vinyl-sulfone as substrate preincubated for 19 to 60 mins followed by substrate addition and measured after 19 to 25 mins by Western blot analysis; type: subcellular; settings: Lysate
T1 sequence (whole entry): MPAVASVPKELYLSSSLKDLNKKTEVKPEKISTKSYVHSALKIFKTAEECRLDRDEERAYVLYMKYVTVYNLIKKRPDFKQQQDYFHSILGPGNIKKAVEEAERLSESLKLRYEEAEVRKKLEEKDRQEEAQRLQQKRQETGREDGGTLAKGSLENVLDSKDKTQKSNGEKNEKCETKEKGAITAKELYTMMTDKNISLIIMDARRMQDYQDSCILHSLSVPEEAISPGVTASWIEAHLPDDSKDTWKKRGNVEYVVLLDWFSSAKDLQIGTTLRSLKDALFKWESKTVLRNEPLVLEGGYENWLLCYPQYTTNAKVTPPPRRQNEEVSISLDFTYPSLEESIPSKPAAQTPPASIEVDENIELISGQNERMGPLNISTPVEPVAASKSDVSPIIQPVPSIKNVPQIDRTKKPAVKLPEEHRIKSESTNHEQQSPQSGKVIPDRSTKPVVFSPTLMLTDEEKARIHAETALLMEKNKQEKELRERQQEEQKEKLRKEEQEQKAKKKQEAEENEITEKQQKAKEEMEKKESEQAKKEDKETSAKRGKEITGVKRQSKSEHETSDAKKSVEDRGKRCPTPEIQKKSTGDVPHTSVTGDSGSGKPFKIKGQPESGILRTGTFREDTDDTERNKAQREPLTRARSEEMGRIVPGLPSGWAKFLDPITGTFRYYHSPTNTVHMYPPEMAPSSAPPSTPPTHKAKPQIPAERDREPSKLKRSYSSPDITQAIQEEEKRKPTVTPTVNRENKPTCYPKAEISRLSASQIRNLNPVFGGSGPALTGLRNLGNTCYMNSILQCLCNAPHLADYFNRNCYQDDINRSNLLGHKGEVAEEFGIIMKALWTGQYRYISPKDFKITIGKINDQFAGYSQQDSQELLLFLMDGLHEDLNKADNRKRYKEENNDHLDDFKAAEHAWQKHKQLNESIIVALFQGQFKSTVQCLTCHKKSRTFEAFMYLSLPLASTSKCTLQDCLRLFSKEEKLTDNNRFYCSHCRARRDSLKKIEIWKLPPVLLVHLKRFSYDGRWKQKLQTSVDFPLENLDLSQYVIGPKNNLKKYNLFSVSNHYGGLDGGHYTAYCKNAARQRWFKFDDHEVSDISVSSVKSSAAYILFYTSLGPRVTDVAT

[2] = biological target: Ubiquitin carboxyl-terminal hydrolase 9X (Homo sapiens) (UniProt Q93008); assay: Inhibition of recombinant His6-tagged USP9x catalytic domain (unknown origin) assessed as association constant using Ub-AMC as substrate by fluorescence assay
Chain of Ubiquitin carboxyl-terminal hydrolase 9X (Homo sapiens) (Q93008 whole entry, the tested form may be a part): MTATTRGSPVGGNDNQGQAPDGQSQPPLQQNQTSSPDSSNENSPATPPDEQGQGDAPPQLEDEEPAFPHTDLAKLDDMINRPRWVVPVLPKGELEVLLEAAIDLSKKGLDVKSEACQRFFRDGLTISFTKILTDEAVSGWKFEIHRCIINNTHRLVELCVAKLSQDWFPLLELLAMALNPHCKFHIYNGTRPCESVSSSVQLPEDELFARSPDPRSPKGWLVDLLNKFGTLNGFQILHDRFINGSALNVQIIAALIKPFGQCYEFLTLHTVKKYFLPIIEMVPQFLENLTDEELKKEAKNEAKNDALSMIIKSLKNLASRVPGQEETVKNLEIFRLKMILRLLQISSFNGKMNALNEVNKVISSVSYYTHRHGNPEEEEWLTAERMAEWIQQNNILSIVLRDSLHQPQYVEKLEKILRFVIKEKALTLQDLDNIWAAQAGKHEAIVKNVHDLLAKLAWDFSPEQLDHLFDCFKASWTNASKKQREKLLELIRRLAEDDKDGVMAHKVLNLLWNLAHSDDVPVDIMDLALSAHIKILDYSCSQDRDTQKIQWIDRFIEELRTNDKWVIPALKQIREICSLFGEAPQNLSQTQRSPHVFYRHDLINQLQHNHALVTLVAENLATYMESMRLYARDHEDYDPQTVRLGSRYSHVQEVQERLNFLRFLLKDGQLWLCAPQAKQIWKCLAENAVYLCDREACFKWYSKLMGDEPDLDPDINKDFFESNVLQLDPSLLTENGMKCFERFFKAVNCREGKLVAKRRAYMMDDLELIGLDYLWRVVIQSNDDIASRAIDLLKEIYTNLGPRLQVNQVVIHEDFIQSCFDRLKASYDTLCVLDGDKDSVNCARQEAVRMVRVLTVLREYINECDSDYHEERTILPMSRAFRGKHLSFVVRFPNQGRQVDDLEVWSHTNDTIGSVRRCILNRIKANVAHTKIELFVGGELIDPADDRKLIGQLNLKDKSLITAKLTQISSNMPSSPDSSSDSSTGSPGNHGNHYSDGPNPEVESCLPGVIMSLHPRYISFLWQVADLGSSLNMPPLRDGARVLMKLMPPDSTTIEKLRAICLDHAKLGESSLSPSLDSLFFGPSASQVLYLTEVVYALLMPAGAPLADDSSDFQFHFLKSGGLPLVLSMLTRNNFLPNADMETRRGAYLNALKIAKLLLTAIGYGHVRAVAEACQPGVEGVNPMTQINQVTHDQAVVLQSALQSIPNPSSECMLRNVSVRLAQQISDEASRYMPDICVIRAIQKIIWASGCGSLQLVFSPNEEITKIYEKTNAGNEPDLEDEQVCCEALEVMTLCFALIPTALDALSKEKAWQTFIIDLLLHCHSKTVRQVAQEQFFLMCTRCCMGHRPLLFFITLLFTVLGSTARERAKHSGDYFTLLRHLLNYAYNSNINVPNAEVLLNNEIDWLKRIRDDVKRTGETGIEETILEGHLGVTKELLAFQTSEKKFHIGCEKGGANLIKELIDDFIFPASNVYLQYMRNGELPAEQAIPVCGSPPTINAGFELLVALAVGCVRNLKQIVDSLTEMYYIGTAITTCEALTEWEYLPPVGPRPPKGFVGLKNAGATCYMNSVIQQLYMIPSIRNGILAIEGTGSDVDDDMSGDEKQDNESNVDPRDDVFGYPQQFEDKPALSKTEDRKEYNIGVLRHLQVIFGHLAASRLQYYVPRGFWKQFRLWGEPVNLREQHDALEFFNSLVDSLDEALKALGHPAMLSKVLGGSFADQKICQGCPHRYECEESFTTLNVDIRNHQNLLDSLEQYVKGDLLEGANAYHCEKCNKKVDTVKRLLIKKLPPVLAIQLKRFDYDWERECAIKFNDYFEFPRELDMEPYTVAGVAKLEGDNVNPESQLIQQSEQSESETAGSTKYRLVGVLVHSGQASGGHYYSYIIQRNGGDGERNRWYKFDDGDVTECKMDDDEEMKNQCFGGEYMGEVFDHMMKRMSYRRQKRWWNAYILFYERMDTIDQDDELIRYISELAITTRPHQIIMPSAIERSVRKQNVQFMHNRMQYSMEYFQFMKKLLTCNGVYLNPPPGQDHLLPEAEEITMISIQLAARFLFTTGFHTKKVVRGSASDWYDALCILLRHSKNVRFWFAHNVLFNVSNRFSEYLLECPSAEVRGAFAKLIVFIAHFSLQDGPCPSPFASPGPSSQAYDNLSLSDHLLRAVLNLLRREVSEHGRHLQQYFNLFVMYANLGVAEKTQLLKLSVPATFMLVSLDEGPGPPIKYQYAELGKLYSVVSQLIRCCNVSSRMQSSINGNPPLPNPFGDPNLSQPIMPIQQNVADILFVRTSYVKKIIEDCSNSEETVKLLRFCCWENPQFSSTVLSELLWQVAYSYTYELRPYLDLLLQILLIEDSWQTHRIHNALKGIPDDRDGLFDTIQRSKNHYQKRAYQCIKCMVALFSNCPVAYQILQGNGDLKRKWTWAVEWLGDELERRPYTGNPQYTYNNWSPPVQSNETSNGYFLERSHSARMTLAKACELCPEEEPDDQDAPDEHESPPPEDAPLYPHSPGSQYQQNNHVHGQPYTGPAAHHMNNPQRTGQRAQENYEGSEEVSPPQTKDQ

Trypsin = Trypsin (Homo sapiens, UniProt P07477+P07478+P35030); assay: Substrate activity at trypsin (unknown origin) by Michaelis-Menten plot analysis; type: ADME, protein assay
How it was run: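 Diarylcarbonate hydrolysis by chymotrypsin or trypsin measured across substrate concentrations; velocity versus substrate concentration fit for Km and kcat.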

[3] = biological target: Ubiquitin carboxyl-terminal hydrolase 7 (Homo sapiens) (UniProt Q93009); assay: Inhibition of USP7 in human MCF7 cells assessed as increase in p21 expression at 25 uM after 4 hrs by Western blot analysis; type: cell-based
Chain of Ubiquitin carboxyl-terminal hydrolase 7 (Homo sapiens) (Q93009 whole entry, looked up): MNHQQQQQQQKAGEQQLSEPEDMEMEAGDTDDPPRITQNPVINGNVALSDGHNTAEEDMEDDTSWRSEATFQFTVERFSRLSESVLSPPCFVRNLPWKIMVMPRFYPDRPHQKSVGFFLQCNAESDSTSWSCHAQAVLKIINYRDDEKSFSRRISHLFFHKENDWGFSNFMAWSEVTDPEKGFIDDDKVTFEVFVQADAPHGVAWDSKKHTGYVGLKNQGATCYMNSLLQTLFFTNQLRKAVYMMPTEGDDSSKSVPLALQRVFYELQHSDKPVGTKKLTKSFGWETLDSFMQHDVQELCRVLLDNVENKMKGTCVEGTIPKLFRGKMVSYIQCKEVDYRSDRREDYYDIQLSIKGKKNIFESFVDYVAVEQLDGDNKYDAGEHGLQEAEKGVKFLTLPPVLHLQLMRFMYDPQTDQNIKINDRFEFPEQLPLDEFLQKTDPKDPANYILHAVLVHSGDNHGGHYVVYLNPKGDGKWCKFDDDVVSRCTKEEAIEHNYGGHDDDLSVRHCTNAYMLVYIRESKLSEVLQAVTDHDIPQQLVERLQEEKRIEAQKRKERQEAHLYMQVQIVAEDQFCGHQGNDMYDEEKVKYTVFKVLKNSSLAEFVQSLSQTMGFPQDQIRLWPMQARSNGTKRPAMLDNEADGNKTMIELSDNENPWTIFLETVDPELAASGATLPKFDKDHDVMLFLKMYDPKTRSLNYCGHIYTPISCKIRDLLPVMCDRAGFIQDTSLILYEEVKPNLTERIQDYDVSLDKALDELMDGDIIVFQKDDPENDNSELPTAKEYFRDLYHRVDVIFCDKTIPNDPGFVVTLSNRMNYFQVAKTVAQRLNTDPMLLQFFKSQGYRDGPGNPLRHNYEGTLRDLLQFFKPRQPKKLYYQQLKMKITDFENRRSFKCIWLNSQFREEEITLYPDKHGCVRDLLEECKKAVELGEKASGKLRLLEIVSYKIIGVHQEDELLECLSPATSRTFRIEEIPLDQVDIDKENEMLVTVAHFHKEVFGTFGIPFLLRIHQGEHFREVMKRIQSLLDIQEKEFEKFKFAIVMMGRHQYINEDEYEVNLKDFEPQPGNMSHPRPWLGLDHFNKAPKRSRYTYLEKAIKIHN
How it was run: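 MCF7 cells treated with compound for 4 h. Mdm2, p53 and p21 levels were determined by immunoblotting.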

NCc1ccc(OC(=O)Oc2ccc3ccccc3c2)cc1
inhibition [1]: Active
K [2]: 49 M⁻¹ s⁻¹
Kcat (Trypsin): 0.02 s⁻¹
Km (Trypsin; trypsin (isolated enzyme, unknown origin)): 1 µM
inhibition [3]: Active
